Published values of several laboratories.
Compare with care: the assays were run in different laboratories.
TYK2 JH2: Non-receptor tyrosine-protein kinase TYK2, JH2 (TYK2, Homo sapiens, UniProt P29597)
TYK2 JH1: Non-receptor tyrosine-protein kinase TYK2, JH1 (TYK2, Homo sapiens, UniProt P29597)
TYK2: Non-receptor tyrosine-protein kinase TYK2 (TYK2, Homo sapiens, UniProt P29597)

COc1ccc2c(c1)O[C@H](c1ccc(OC)c(OC)c1)C[C@@H]2NC(=O)C1(c2ccc3c(c2)OC(F)(F)O3)CC1
remaining binding (TYK2 JH2; cell-free assay, competition with immobilised ligand; 1 µM): 100%

Cc1cnc(Nc2ccc(C(=O)N3CCC(N4CCCC4)CC3)cc2)nc1-c1cc2ccccc2s1
remaining binding (TYK2 JH2; binding, competition with immobilised ligand; 1 µM): 0%

Cc1nc(C2CCN(C(=O)c3ccc(OC(F)(F)F)cc3N)CC2)c2ncc(N3CCN(C)CC3)cc2n1
remaining binding (TYK2 JH2; cell-free assay, competition with immobilised ligand; 1 µM): 88%

COc1cnc(Nc2cccc(S(N)(=O)=O)c2)nc1N1CCN(c2ccccc2)CC1
remaining binding (TYK2 JH1; binding, competition with immobilised ligand; 1 µM): 53%

CCN1CCN(Cc2ccc(C(=O)Nc3ccc(C)c(Oc4ccc5c(c4)CC(=O)N5)c3)cc2C(F)(F)F)CC1
remaining binding (TYK2 JH2; binding, competition with immobilised ligand; 1 µM): 100%

COc1cnc(Nc2cccc(S(N)(=O)=O)c2)nc1N1CCN(c2ccccc2)C(=O)C1
remaining binding (TYK2 JH2; binding, competition with immobilised ligand; 1 µM): 13%

O=C(NCC1CCOCC1)c1n[nH]cc1NC(=O)c1c(F)cccc1F
remaining binding (TYK2 JH2; binding, competition with immobilised ligand; 1 µM): 59%

F[C@@H]1CCN(c2nccc(-c3cnn4ncccc34)n2)C1
remaining binding (TYK2; binding; 1 µM): 100%

COc1ncc2cc3ccccc3nc2c1C#N
remaining binding (TYK2 JH2; cell-free assay, competition with immobilised ligand; 5 µM): 99%

N[C@H]1CCN(c2nccc(-c3cnn4ncccc34)n2)C1
remaining binding (TYK2; binding; 1 µM): 78%

C[C@@H]1CN(c2ccc3ncc(-c4ccc5[nH]nc(C6CC6)c5c4)n3n2)C[C@H](C)O1
remaining binding (TYK2; binding, competition with immobilised ligand; 0.5 µM): 100%

Nc1ncc2c(n1)-c1c([nH]c3ccc(C#CC4CC4)cc13)CCCC2
remaining binding (TYK2 JH1; binding, competition with immobilised ligand; 1 µM): 86%

COc1ccnn2ncc(-c3ccnc(N(C)C)n3)c12
remaining binding (TYK2 JH1; cell-free assay, competition with immobilised ligand; 1 µM): 81%

COc1cc(-c2cn(C3CCc4c(F)cccc4N(CC(F)(F)F)C3=O)nn2)ccc1-n1cnc(C)c1 (stereo not shown)
remaining binding (TYK2 JH2; cell-free assay, competition with immobilised ligand; 1 µM): 100%

O=C(NCCCN1CCOCC1)c1ccc(Nc2nccc(-c3cc4ccccc4s3)n2)cc1
remaining binding (TYK2 JH2; binding, competition with immobilised ligand; 1 µM): 0%

CN(C)c1ncc(F)c(-c2cnn3ncccc23)n1
remaining binding (TYK2 JH1; cell-free assay, competition with immobilised ligand; 1 µM): 87%

COc1ccc2cc(OCC3(C(=O)O)CN(C(=O)c4ccc(F)cc4)C3)ccc2c1
remaining binding (TYK2 JH2; cell-free assay, competition with immobilised ligand; 1 µM): 100%

O=C(c1ccc(Nc2nccc(-c3cc4ccccc4s3)n2)cc1)N1CCC(N2CCCC2)CC1
remaining binding (TYK2 JH2; binding, competition with immobilised ligand; 1 µM): 0.1%

CC(=O)N1CCC(c2ccc(C(=O)NC3=NCCN3)cc2C(F)(F)F)CC1
remaining binding (TYK2 JH2; cell-free assay, competition with immobilised ligand; 1 µM): 100%

CNC(=O)[C@@H]1CC[C@@H](n2c(-c3ccc4cnccc4c3)nc3ccc(C(=O)NCc4cccc(C(N)=O)c4)cc32)C1
remaining binding (TYK2 JH2; binding, competition with immobilised ligand; 1 µM): 100%

O=C(Nc1c[nH]nc1C(=O)NC1CCNCC1)c1cc(F)cc(F)c1
remaining binding (TYK2 JH1; binding, competition with immobilised ligand; 1 µM): 100%

O=C(N[C@H]1CCCCC/C=C\C2C[C@@]2(C(=O)O)NC(=O)[C@@H]2C[C@@H](Oc3ccncc3)CN2C1=O)OC1CCCC1 (stereo partly shown)
remaining binding (TYK2 JH1; binding, competition with immobilised ligand; 1 µM): 98%

O=C(NCCCN1CCOCC1)c1ccc(Nc2ncc(Cl)c(-c3ccc(Cl)s3)n2)cc1
remaining binding (TYK2 JH1; binding, competition with immobilised ligand; 1 µM): 26%

c1cncc(-c2cccc(Nc3nccc(NC4CCCCC4)n3)c2)c1
remaining binding (TYK2 JH1; binding, competition with immobilised ligand; 10 µM): 0.2%

C[C@@H]1CCN(c2nccc(-c3cnn4ncccc34)n2)C1
remaining binding (TYK2; binding; 1 µM): 66%

C[C@H](NC(=O)c1cnc2n1[C@](C)(Cc1ccc(C#N)cc1)C(=O)N2c1cc(Cl)c(F)c(Cl)c1)C(=O)NC1(c2ccccn2)CC1
remaining binding (TYK2 JH2; cell-free assay, competition with immobilised ligand; 1 µM): 100%

O=C(c1ccc(Nc2ncc(Cl)c(-c3ccc(Cl)s3)n2)cc1)N1CCC(N2CCCC2)CC1
remaining binding (TYK2 JH1; binding, competition with immobilised ligand; 1 µM): 25%

Cc1cnn2ncc(-c3ccnc(N(C)C)n3)c2c1
remaining binding (TYK2 JH1; cell-free assay, competition with immobilised ligand; 1 µM): 64%

CC(C)(C)c1ccc(-c2nc(CBr)nn2-c2cccc(O)c2)cc1
remaining binding (TYK2; cell-free assay, competition with immobilised ligand; 10 µM): 62%

CN1CCN(c2ccc(Nc3nccc(-c4ccccc4)n3)cc2C(F)(F)F)CC1
remaining binding (TYK2; binding; 10 µM): 0%

CN(C)c1nccc(-c2cnc3ncccn23)n1
remaining binding (TYK2; binding; 1 µM): 82%

Cc1c[nH]c2nccc(Oc3c(F)cc(Nc4cc(Cl)nc(N)n4)cc3F)c12
remaining binding (TYK2 JH2; cell-free assay, competition with immobilised ligand; 0.1 µM): 89%

CN(C)c1nccc(-c2cnn3ncccc23)n1
remaining binding (TYK2; binding; 1 µM): 100%

O=C(c1ccc(Nc2ncc(Cl)c(-c3cc4ccccc4s3)n2)cc1)N1CCC(N2CCCC2)CC1
remaining binding (TYK2 JH2; binding, competition with immobilised ligand; 1 µM): 0.1%
